Measured values collected from several papers.
Compare with care: the assays were run in different laboratories.
Target: Serine/threonine-protein kinase DCLK2 (DCLK2, Homo sapiens, UniProt Q8N568)
One construct used (Q8N568 1-766): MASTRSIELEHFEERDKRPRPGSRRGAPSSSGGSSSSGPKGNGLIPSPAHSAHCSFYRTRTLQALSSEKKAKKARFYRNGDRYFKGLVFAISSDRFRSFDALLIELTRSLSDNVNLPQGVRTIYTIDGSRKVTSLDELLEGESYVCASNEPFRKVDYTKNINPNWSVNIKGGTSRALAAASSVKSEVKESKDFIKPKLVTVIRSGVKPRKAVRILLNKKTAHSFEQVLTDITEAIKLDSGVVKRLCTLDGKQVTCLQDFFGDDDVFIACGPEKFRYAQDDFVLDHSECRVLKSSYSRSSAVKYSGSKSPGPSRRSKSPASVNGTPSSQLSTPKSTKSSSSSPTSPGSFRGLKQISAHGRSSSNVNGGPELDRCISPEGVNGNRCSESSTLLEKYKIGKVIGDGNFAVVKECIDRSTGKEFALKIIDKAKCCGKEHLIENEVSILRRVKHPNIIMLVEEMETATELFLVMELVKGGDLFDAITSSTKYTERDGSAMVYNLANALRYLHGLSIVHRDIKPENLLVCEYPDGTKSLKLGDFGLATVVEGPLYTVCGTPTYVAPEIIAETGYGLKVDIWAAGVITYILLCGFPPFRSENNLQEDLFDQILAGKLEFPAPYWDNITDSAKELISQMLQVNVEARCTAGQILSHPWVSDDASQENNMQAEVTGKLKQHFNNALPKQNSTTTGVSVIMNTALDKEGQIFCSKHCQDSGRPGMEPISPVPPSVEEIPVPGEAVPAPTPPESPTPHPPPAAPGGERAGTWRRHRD

Compound	assay	setting	quantity	result
Cc1ccc(NC(=O)c2ccc(CN3CCN(C)CC3)cc2)cc1Nc1nc(-c2cccnc2)cs1	cell-free assay	0.5 µM	remaining signal	102%
CCCOc1ccc([C@H]2[C@H](C(=O)O)[C@@H](c3ccc4c(c3)OCO4)CN2CC(=O)Nc2c(CC)cccc2CC)cc1	cell-free assay, competition with immobilised ligand	1 µM	remaining binding	77%
CC(C)(C)c1nc2c(s1)c1nc(N)ncc1c1ccc(NS(=O)(=O)c3c(F)cccc3F)c(F)c12	enzyme activity, inhibitor, radiometric	1 µM	remaining activity	90%
CCN(CC)CCNC(=O)c1c(C)[nH]c(/C=C2\C(=O)Nc3ccc(F)cc32)c1C	enzyme activity, inhibitor	10 µM	inhibition	69%
CCCS(=O)(=O)Nc1ccc(F)c(C(=O)c2c[nH]c3ncc(-c4ccc(Cl)cc4)cc23)c1F	enzyme activity, inhibitor	1 µM	inhibition	< 10%
CN1CC(Oc2cnc(C#N)cc2-c2ccn3nc(NC(=O)C4CC4)cc3c2)C1	enzyme activity, inhibitor	1 µM	inhibition	-1%
Cc1noc([C@H]2C[C@@H](c3ccc(C(F)(F)F)cc3)CN(C(=O)N3CCS(=O)(=O)C3)C2)n1	cell-free assay, competition with immobilised ligand	1 µM	remaining binding	100%
CCCOc1ccc(OC)c(F)c1C(=O)c1ccc(C(=O)N[C@@H]2CNC[C@H]2NC(=O)c2ccc3[nH]ncc3c2)cc1	enzyme activity, inhibitor	10 µM	remaining activity	33%
Cc1cc(NC(=O)c2cccc3cc(-c4cccc5[nH]nc(N)c45)ccc23)ccc1F	enzyme activity, inhibitor	0.1 µM	activity vs control	109%
N#CCCc1ccc2c(c1)-c1[nH]c3ccc([N+](=O)[O-])cc3c1CC(=O)N2	cell-free assay	0.5 µM	remaining signal	104%
O=C(Nc1cnn(-c2csc(C(=O)NC3COC3)c2)c1)Nc1ccccc1Cl	enzyme activity, inhibitor	5 µM	remaining activity	99.9%
CCS(=O)(=O)c1cc2cc(C[C@@](O)(CC(C)(C)c3ccc(F)cc3C(N)=O)C(F)(F)F)[nH]c2cn1	cell-free assay, competition with immobilised ligand	1 µM	remaining binding	100%
COc1cc2c(N3CCN(C(=O)Nc4ccc(OC(C)C)cc4)CC3)ncnc2cc1OCCCN1CCCCC1	cell-free assay	0.5 µM	remaining signal	103%
O=C(Nc1cnn(-c2csc(C(=O)NC3COC3)c2)c1)Nc1c(F)cccc1Cl	enzyme activity, inhibitor	5 µM	remaining activity	94.3%
CCN(CC)c1ccc(C2=NNC(=O)CC2C)cc1[N+](=O)[O-] (centres unmarked)	enzyme activity, inhibitor	10 µM	remaining activity	102%
Cn1cncc1C1=CN(c2ncnc3[nH]cnc23)CCS1	enzyme activity, inhibitor, radiometric	2 µM	inhibition	14.2%
CO[C@H]1CC[C@H](CNc2ccc(S(=O)(=O)NC(=O)c3ccc(N4CCN(CC5=C(c6ccc(Cl)cc6)CC(C)(C)CC5)CC4)cc3Oc3cnc4[nH]ccc4c3)cc2[N+](=O)[O-])CC1	cell-free assay, competition with immobilised ligand	1 µM	remaining binding	100%
COc1cc(Cl)c(C(=O)N[C@@H](CN[C@H]2CC[C@@H](N)CC2)Cc2ccc(C#N)cc2)cc1-c1ccc(CN[C@H](C)c2ccc(C)cc2)o1	enzyme activity, inhibitor	1 µM	remaining activity	96%
COc1cc2ncnc(Nc3ccc(Oc4ccccc4)c(C)c3C)c2cc1OC	enzyme activity, inhibitor	1 µM	inhibition	3%
CNC(=O)Nc1ccc2c(c1)[C@@]1(CC2)OC(=O)N(CC(=O)N(Cc2ccc(F)cc2)[C@@H](C)C(F)(F)F)C1=O	cell-free assay, competition with immobilised ligand	1 µM	remaining binding	89%
Cc1ccc(Nc2nccc(N(C)c3ccc4c(C)n(C)nc4c3)n2)cc1S(N)(=O)=O	enzyme activity, inhibitor	10 µM	inhibition	-19%
CS(=O)(=O)NCC[C@H](NC(=O)c1cncc2c1cnn2-c1ccc(F)cc1)c1ccnc(S(C)(=O)=O)c1	cell-free assay, competition with immobilised ligand	1 µM	remaining binding	100%
O=C1NC(=O)c2cc(Nc3ccc(F)cc3)c(Nc3ccc(F)cc3)cc21	cell-free assay	0.5 µM	remaining signal	100%
